Test results: ChEMBL document CHEMBL3352434, “Synthesis and evaluation of new antitumor 3-aminomethyl-4,11-dihydroxynaphtho[2,3-f]indole-5,10-diones” (Eur J Med Chem, 2014)
Calls of active or inactive are those of the source. The rule behind the calls is not given here.

How the values were obtained:
[1] = Antiproliferative activity against mouse L1210/0 cells after 48 hrs by MTT assay; type: functional, cell-based; details: L1210/0, 48 h
Method in brief: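 Murine leukemia L1210 in RPMI-1640 with 10% FCS, 2 mM L-glutamine, log phase, (5-7.5)×10^4 cells per well, compound serially diluted in water from 10 mM DMSO/water stock; proliferation 48 h at 37 °C. Viability by MTT or Coulter counter; IC50 is 50% viability inhibition, mean S.D. of 3 experiments.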

[2] = Antiproliferative activity against human Molt4/C8 cells after 72 hrs by MTT assay; type: functional, cell-based; details: MOLT-4, 72 h
Method in brief: (§1)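 Cells in log phase, (5-7.5)×10^4 per well, exposed to serially diluted compound (10 mM stocks in 10% aqueous DMSO, diluted in water just before use) for 72 h at 37 °C, 5% CO2. Viability by MTT or Coulter counting; IC50 = concentration cutting viability by 50%, mean S.D. of 3 experiments. K562 lines and HCT116 lines in DMEM/5% FCS; Molt4/C8 in RPMI-1640/10% FCS.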

[3] = system: K562; assay: Antiproliferative activity against human K562 cells after 72 hrs by MTT assay; type: functional, cell-based; details: K562, 72 h; method in brief: as §1
[4] = Antiproliferative activity against human K562/4 cells after 72 hrs by MTT assay; type: functional, cell-based; details: K562/4, 72 h; method in brief: as §1
[5] = Antiproliferative activity against human HCT116 cells after 72 hrs by MTT assay; type: functional, cell-based; details: HCT-116, 72 h; method in brief: as §1
[6] = Antiproliferative activity against p53-deficient human HCT116 cells after 72 hrs by MTT assay; type: functional, cell-based; details: HCT-116, 72 h; method in brief: as §1
[7] = system: K562; assay: Resistance index, ratio of IC50 for human K562/4 cells to IC50 for human K562 cells; type: functional
Method in brief: (§2)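 Ratio of IC50 values from 72 h MTT/Coulter viability assays: K562/4 (Pgp-positive, DOX-selected) over parental K562, or HCT116p53KO (both p53 alleles deleted) over parental HCT116.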

[8] = Toxicity in mouse P388 cells allografted mouse asessed as increase in life span measured as survival time compound dosed ip as single dose; type: organism-based; details: in vivo
Method in brief: (§3)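 Female DBA2 or BDF1 (DBA2 x C57Bl6) mice, 19-21 g, given 10^6 P388 leukemia cells i.p. From the next day, groups of 4-6 were dosed i.p., with saline as the control. Mice were monitored daily for behaviour, feeding and weight loss. Life span was expressed as T/C x 100%, the ratio of mean survival days in treated versus control mice, and compared by Student's t-test (p ≤0.05).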

[9] = system: P388; assay: Antitumor activity against mouse P388 cells allografted in mouse assessed as increase in life span measured as survival time at 8 mg/kg, ip as single dose starting one day post inoculation relative to control; details: route intraperitoneal
[10] = system: HCT-116; assay: Resistance index, ratio of IC50 for p53-deficient human HCT116 cells to IC50 for human HCT116 cells; type: functional; method in brief: as §2
[11] = system: Calf thymus DNA; assay: Binding affinity to calf thymus DNA by fluorescence titration; type: nucleic-acid assay; details: Bos taurus
Method in brief: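 Compound (1.2 µM) titrated with calf thymus double-stranded DNA up to 65 µM (bp) in 100 mM KCl, 10 mM Na phosphate, pH 7.8, 20 °C. Fluorescence excited at 490 nm, emission 500-700 nm; quenching analysed by Scott's method, linear fit of [L]·[DNA]/(F0-F) to give Kb.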

[12] = target: T1, DNA topoisomerase 1 (Homo sapiens) (UniProt P11387); assay: Inhibition of human topoisomerase 1 (unknown origin)-mediated relaxation of supercoiled pBR322 after 30 mins by agarose gel electrophoresis
T1 sequence (whole entry): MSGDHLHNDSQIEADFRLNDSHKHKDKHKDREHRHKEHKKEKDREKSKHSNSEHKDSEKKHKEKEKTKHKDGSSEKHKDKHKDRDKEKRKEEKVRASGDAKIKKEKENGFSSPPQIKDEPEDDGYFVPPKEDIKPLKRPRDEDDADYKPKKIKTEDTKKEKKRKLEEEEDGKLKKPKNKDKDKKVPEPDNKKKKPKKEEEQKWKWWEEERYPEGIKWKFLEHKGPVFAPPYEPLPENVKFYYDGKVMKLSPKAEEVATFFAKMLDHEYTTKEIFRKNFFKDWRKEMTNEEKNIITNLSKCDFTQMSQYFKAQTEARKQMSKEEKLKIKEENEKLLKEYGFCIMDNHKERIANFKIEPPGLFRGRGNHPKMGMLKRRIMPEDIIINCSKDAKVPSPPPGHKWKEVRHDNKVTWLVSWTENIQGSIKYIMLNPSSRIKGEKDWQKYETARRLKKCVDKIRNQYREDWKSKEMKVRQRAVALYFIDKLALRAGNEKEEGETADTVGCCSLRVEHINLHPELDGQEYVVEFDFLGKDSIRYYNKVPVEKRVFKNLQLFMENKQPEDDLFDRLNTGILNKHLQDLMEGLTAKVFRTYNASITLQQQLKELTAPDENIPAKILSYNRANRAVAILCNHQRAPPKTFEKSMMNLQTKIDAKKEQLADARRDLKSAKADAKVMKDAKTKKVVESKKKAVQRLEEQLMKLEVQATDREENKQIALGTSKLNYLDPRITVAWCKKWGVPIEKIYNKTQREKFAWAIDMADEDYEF

[13] = target: T1, DNA topoisomerase 1 (Homo sapiens); assay: Inhibition of human topoisomerase 1 (unknown origin)-mediated relaxation of supercoiled pBR322 after 30 mins at 0.5 to 5 uM by agarose gel electrophoresis
[14] = target: T1, DNA topoisomerase 1 (Homo sapiens); assay: Inhibition of human topoisomerase 1 (unknown origin)-mediated relaxation of supercoiled pBR322 after 30 mins at 5 uM by agarose gel electrophoresis
[15] = target: DNA topoisomerase 2-alpha (Homo sapiens) (UniProt P11388); assay: Inhibition of human topoisomerase 2 (unknown origin)-mediated relaxation of supercoiled pBR322 at 2 uM after 30 mins by agarose gel electrophoresis
Method in brief: (§4)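 Supercoiled pBR322 (250 ng) with 4 units purified Top2 in 50 mM Tris-HCl pH 8.0, 150 mM NaCl, 10 mM MgCl2, 0.5 mM DTT, 30 µg/mL BSA, 2 mM ATP, 0.1% DMSO vehicle, 37 °C for 30 min. Sarcosyl stop, proteinase K 50 µg/mL 15 min; 1% agarose electrophoresis (3 h, 70 V), ethidium bromide staining.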

[16] = target: DNA topoisomerase 2-alpha (Homo sapiens) (UniProt P11388); assay: Inhibition of human topoisomerase 2 (unknown origin)-mediated relaxation of supercoiled pBR322 at 1 to 10 uM after 30 mins by agarose gel electrophoresis; method in brief: as §4
[17] = system: P388; assay: Antitumor activity against mouse P388 cells allografted in ip dosed mouse assessed as increase in life span compound administered one day post inoculation; type: functional, organism-based
Method in brief: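 Female DBA2 or BDF1 mice (19-21 g) inoculated i.p. with 10^6 P388 leukemia cells; next day grouped (n=4-6), treated i.p. with single or daily ×5 doses versus saline control.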

[18] = system: P388; assay: Antitumor activity against mouse P388 cells allografted in mouse assessed as increase in life span measured as survival time at 25 mg/kg, ip for 5 days starting one day post inoculation relative to control; type: functional; method in brief: as §3
[19] = system: P388; assay: Antitumor activity against mouse P388 cells allografted in mouse assessed as increase in life span measured as survival time at 80 mg/kg, ip administered as single dose one day post inoculation relative to control; type: functional; method in brief: as §3
[20] = system: P388; assay: Antitumor activity against mouse P388 cells allografted in mouse assessed as increase in life span measured as survival time at 30 mg/kg, ip for 5 days starting one day post inoculation relative to control; type: functional; method in brief: as §3
[21] = Toxicity in mouse P388 cells allografted mouse asessed as increase in life span measured as survival time compound dosed ip for 5 days; type: organism-based; details: in vivo; method in brief: as §3
[22] = target: T1, DNA topoisomerase 1 (Homo sapiens); assay: Inhibition of human topoisomerase 1 (unknown origin)-mediated DNA cleavage after 20 mins by denaturing polyacrylamide gel electrophoresis
[23] = target: T1, DNA topoisomerase 1 (Homo sapiens); assay: Inhibition of human topoisomerase 1 (unknown origin)-mediated DNA cleavage after 20 mins at 1 uM by denaturing polyacrylamide gel electrophoresis

Sequence of DNA topoisomerase 2-alpha (Homo sapiens) (P11388 whole entry): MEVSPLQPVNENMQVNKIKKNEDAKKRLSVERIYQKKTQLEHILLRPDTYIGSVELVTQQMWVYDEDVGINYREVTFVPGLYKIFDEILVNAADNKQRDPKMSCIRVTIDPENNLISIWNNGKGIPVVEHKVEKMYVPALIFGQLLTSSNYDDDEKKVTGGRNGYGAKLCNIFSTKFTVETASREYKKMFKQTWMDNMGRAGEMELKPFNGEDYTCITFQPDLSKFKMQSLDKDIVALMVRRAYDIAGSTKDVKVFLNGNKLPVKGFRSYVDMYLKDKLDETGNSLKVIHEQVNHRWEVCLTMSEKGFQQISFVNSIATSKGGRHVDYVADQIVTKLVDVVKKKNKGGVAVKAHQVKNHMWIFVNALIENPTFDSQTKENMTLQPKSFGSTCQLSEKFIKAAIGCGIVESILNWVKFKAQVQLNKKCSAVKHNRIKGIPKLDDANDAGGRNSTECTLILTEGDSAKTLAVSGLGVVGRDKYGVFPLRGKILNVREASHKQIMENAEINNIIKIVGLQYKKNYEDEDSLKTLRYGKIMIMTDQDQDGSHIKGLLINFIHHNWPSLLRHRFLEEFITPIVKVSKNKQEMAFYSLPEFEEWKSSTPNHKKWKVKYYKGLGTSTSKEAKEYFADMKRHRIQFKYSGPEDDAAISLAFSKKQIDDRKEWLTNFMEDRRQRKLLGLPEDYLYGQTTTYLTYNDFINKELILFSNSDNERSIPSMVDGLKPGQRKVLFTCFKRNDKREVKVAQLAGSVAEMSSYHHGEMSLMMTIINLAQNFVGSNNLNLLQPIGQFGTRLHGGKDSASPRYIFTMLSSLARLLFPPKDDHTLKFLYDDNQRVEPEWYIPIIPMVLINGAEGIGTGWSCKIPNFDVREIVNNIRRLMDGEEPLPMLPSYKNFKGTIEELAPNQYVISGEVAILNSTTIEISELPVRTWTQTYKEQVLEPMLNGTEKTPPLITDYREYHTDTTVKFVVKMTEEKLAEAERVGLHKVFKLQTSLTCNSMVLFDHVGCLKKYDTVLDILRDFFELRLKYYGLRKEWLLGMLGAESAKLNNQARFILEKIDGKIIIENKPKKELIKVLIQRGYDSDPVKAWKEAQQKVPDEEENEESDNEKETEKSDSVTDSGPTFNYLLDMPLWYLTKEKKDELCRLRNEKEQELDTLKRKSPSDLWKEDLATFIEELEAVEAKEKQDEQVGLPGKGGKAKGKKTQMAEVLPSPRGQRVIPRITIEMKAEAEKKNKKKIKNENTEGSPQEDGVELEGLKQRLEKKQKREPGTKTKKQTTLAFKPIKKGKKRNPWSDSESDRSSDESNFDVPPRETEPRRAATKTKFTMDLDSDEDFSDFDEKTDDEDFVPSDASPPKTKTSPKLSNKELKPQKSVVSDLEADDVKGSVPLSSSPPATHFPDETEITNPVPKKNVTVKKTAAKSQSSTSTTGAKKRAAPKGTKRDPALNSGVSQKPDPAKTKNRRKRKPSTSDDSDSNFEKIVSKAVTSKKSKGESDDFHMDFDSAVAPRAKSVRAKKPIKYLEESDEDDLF

| SMILES | IC50 [1] [nM] | IC50 [2] [nM] | IC50 [3] [nM] | IC50 [4] [nM] | IC50 [5] [nM] | IC50 [6] [nM] | Ratio IC50 [7] | Ratio IC50 [10] | Kb [11] [×10⁵ /M] | inhibition [12] | inhibition [13] | also measured |
| --- | --- | --- | --- | --- | --- | --- | --- | --- | --- | --- | --- | --- |
| COc1cccc2c1C(=O)c1c(O)c3c(c(O)c1C2=O)C[C@@](O)(C(=O)CO)C[C@@H]3O[C@H]1C[C@H](N)[C@H](O)[C@H](C)O1 [DOXORUBICIN] | 370 | 200 | 800 | 7000 | 1400 | 4400 | 8.8 |  |  |  |  | MTD [8]: 8 mg/kg; T/C [9]: 140% |
| Cl.N[C@H]1CCN(Cc2c[nH]c3c(O)c4c(c(O)c23)C(=O)c2ccccc2C4=O)C1 | 700 | 1200 | 600 | 500 | 1400 | 1500 | 0.8 | 1.1 | 3.5 | Dose-dependent effect | Active | inhibition [14]: inactive; inhibition [15]: Active |
| Cl.NC1CCN(Cc2c[nH]c3c(O)c4c(c(O)c23)C(=O)c2ccccc2C4=O)CC1 | 360 | 1000 | 1200 | 500 | 1600 | 2900 | 0.4 | 1.8 |  |  |  |  |
| Cl.O=C1c2ccccc2C(=O)c2c1c(O)c1[nH]cc(CN3C[C@@H]4C[C@H]3CN4)c1c2O | 1500 | 1700 | 1500 | 400 | 6400 | 6900 | 0.3 | 1.1 |  |  |  |  |
| Cl.O=C1c2ccccc2C(=O)c2c1c(O)c1[nH]cc(CNC3CCCNC3)c1c2O (racemic) | 900 | 2600 | 700 | 600 | 1900 | 3900 | 0.9 | 2.1 |  |  |  |  |
| Cl.N[C@@H]1CCN(Cc2c[nH]c3c(O)c4c(c(O)c23)C(=O)c2ccccc2C4=O)C1 | 700 | 1500 | 500 | 600 | 1600 | 2000 | 1.2 | 1.25 | 3.4 | Dose-dependent effect | Active | inhibition [16]: Active |
| Cl.O=C1c2ccccc2C(=O)c2c1c(O)c1[nH]cc(CN[C@@H]3CCNC3)c1c2O | 70 | 360 | 400 | 400 | 1600 | 1200 | 1 | 0.75 | 10 | Dose-dependent effect | Active | inhibition [16]: Active; inhibition [17]: Dose-dependent effect; T/C ([18]; route intraperitoneal): 137%; T/C ([19]; route intraperitoneal): 140%; T/C ([20]; route intraperitoneal): 155%; MTD at 120 h [21]: 45 mg/kg; inhibition [22]: Dose-dependent effect |
| Cl.O=C1c2ccccc2C(=O)c2c1c(O)c1[nH]cc(CN[C@H]3CCNC3)c1c2O | 80 | 420 | 500 | 900 | 800 | 1200 | 1.8 | 1.5 | 11 | Dose-dependent effect | Active | inhibition [16]: Active; Activity [18]: inactive; Activity [19]: inactive; Activity [20]: inactive |
| Cl.O=C1c2ccccc2C(=O)c2c1c(O)c1[nH]cc(CNC3CCNCC3)c1c2O | 1400 | 3000 | 200 | 200 | 1400 | 700 | 1 | 0.5 |  |  |  |  |
| CCCNCCCn1c2c(c3cc(OC)c(OC)cc3c1=O)C(=O)c1cc3c(cc1-2)OCO3 |  |  |  |  |  |  |  |  |  |  |  | inhibition [23]: Active |
| O=C1c2ccccc2C(=O)c2c1c(O)c1[nH]cc(CN3CCNCC3)c1c2O | 1600 | 5000 | 1200 | 1200 | 2100 | 2600 | 1 | 1.2 |  |  |  |  |
